Only some compounds are listed: those with a hit (about 5.1% of all), similar ones and a draw of the others.
STAT1 act – activators of IFN-gamma induced STAT1 signaling; NIH 3T3 STAT1-luciferase reporter, luminescence; 100% = IFN-gamma alone, no compound; activation (% of control), % at 5.5 µM; 200,000 compounds, 2.6% hits;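 active = activation above the screen-wide mean activation plus 3 SD, cut at about 130% in these data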
NF-kB neuron act – NF-kB expression increase, human neuronal cells | AID 1239 | NF-kB reporter expression; hits give high values | fold change at 12.5 µM | 190,000 compounds, 1.6% hits; in the data active = fold change above about 3.3
APP 5'UTR act – activates APP 5'UTR luciferase reporter | SH-SY5Y APP 5'UTR luciferase reporter, luminescence; zero percent = DMSO vehicle wells | activation, % at 2 µM | 190,000 compounds, 1% hits | AID 1276;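 active = activation above a set limit, based on mean plus 3 SD of controls, cut at about 140% in these data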
STAT1 inh – reduces IFN-gamma driven STAT1 reporter signal | AID 920 | 200,000 compounds, 0.35% hits | inhibition, % at 5.5 µM | NIH 3T3 STAT1-luciferase reporter, luminescence;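 active = inhibition above a set limit, the mean inhibition across all tested compounds plus 3 SD, cut at about 34% in these data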
STAT3 blocker – STAT3 signaling inhibition; U3A cells, IL-6 STAT3-luciferase reporter, luminescence; host cell line lacks STAT1; inhibition, % at 5.5 µM; 190,000 compounds, 0.89% hits; AID 862;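 active = inhibition above the mean inhibition across all screened compounds plus 3 SD, cut at about 44% in these data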
STAT3 activator – STAT3 signaling activation. U3A cells, IL-6 STAT3-luciferase reporter, luminescence; 100% = signal with IL-6 EC80 alone. 190,000 compounds, 0.91% hits. activation (% of control), % at 5.6 µM;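 active = activation above the screen-wide mean of compound activation plus 3 SD, cut at about 130% in these data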
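Test system: STAT3-luciferase reporter U3A cells; Detection: reporter luminescence signal; Times: 1 h compound pre-exposure, 6 h IL-6 stimulation, 37 °C; Benchmarks: IL-6-only high control; Also added: IL-6 stimulus at 33 ng/mL final.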
Each line names hits and unclear results; the compound was inactive in the other large screens.

O=c1c(Cl)c(N2CCOCC2)cnn1-c1nc2ccccc2[nH]1	STAT1 act 136
CCC(NC(=O)Nc1nnc(C(F)(F)F)s1)(C(F)(F)F)C(F)(F)F	STAT1 inh 61, STAT3 blocker 99
Cc1cc2n(n1)C(c1c[nH]c3ccccc13)Nc1ccccc1-2 (centres undefined)	STAT3 activator 139
O=C(/C=C/c1ccccc1Cl)Nc1ccc(Cl)cn1	none (no result: NF-kB neuron act)
COc1ccc(C2CC(=O)n3nc(C45CC6CC(CC(C6)C4)C5)nc3S2)cc1OC (centres undefined)	none
Cc1ccc(Nc2nc(N)nc(CC#N)n2)cc1	STAT1 act 136.9
Cc1cccc(-n2ncc(C#N)c2N)c1	none
COc1ccc2cc(C#N)c(SCC(=O)N3CCCC3)nc2c1	none
O=C(NCCN1C(=O)C2C3C=CC(C3)C2C1=O)N1CCOCC1 (centres undefined)	none
NC(=O)c1ccccc1NS(=O)(=O)c1ccccc1	none
CCCN(Cc1ccccc1)C(=S)Nc1ccc(SC(F)F)cc1	none
CC(=O)Nc1cccc(-c2nnc(-c3ccccc3)o2)c1	STAT1 act 130
O=C(CNC(=O)c1cccs1)c1ccc([N+](=O)[O-])cc1	STAT1 act 136
Cn1cccc1C(=O)C(=O)Nc1cccc(Cl)c1Cl	STAT1 act 147, NF-kB neuron act 3.6, STAT3 activator 157
O=c1c([N+](=O)[O-])c(NCCN2CCCCCC2)c2ccccc2n1-c1ccccc1	none
CCCC(=O)Nc1nc(C)c(C(C)=O)s1	none
Oc1csc(Cc2nc(-c3ccccc3F)cs2)n1	STAT1 act 144
O=C(Nc1ccccc1)OCCCc1ccccc1	STAT1 act 139.8
c1ccc2c(c1)[nH]c1c(N3CCN(C4CCCCC4)CC3)ncnc12	none
CN(C)/C=C1/C(=O)N(c2ccc([N+](=O)[O-])cc2)N=C1c1ccccc1	STAT1 act 144
Cc1ccc(-c2nnc(Sc3nc4ccccc4o3)c3ccccc23)cc1	NF-kB neuron act 4.86
CCCc1[nH]nc2c1C(c1ccncc1)C(C#N)=C(N)O2 (centres undefined)	none
CC1=C(C(=O)Nc2cccnc2)C(c2ccccn2)n2nnnc2N1 (centres undefined)	none
Cc1ccccc1-c1cc(-c2ccccc2O)n[nH]1	NF-kB neuron act 7.7, APP 5'UTR act 158
COc1cc(NC(=S)NC2CC2)c(OC)cc1Cl	none
O=C(Nc1ccc(-c2nc3ccccc3o2)cc1)c1ccc2c(c1)OCO2	none
O=C(c1cccc([N+](=O)[O-])c1)N1CCOCC1	none
COc1ccc(/C=C(\C#N)C(=O)OCC(=O)Nc2ccc(-c3nc4ccc(C)cc4s3)cc2)cc1	NF-kB neuron act 4.5, APP 5'UTR act 184.5
COC(=O)CCn1[nH]c(=O)c2ccccc2c1=O	none
NC(=O)c1sc2nc(-c3ccco3)ccc2c1N	STAT1 act 130.7
COc1ccc(Nc2nc(C)cc(=O)[nH]2)c(OC)c1	none
Cc1ccc(NC(=O)OC(C)CNC(=O)Oc2cccc(C)c2)cc1 (centres undefined)	STAT1 act 140
CC(C)N(Cc1nc(-c2ccc(Cl)cc2)no1)C(=O)CCCN1C(=O)c2ccccc2C1=O	none (no result: APP 5'UTR act)
Cn1c(=O)oc2cc(S(=O)(=O)NCc3ccncc3)ccc21	none
COCCNC(=O)Cn1nc(C(F)(F)F)cc1C	none
O=C(Nc1ccc(-c2cn3ccsc3n2)cc1)C1CC1	none
COc1cc(C)c(Cl)cc1S(=O)(=O)NC1CC(C)(C)NC(C)(C)C1	none
Clc1ccc(OCc2cc(-c3ccccc3)no2)cc1Cl	none
Cn1ncc2c1ncn1nc(CCc3ccccc3)nc21	STAT1 act 142.5, NF-kB neuron act 3.8
CCC1=NN(C(=O)Cc2ccc([N+](=O)[O-])cc2)C(O)(C(C)(C)C)C1 (centres undefined)	NF-kB neuron act 3.5
CC(C)c1ccc(S(=O)(=O)/N=C2/C=C(Sc3ncn[nH]3)C(=O)c3ccccc32)cc1	STAT3 activator 151.7
Cc1cccc(-c2noc(-c3ccoc3C)n2)c1	STAT1 act 150
C(=C\c1ccccc1)/C=N/Nc1nc2ccccc2[nH]1	STAT1 act 148.4, NF-kB neuron act 4.53, APP 5'UTR act 136.7
CC(=O)Nc1ccc(-c2cc3ccccc3o2)cc1	STAT1 act 140.8, NF-kB neuron act 6.5, APP 5'UTR act 222.4
O=C1[C@H]2[C@@H](C(=O)N1c1cccc3ccccc13)C1(C(=O)c3ccccc3C1=O)N1CCC[C@@H]21	NF-kB neuron act 3.4
CCCn1c(NC(=O)c2ccc(Br)cc2)nc2ccccc21	STAT3 activator 133.8
C(=N\Nc1nc2ccccc2[nH]1)/c1c[nH]c2ccccc12	STAT1 act 129.8
NC(=O)c1sc2nc3c(cc2c1N)CCC3	none
CCOC(=O)c1c(C)oc2c1c(C(c1cccnc1)N1CCCCC1)c(O)c1ccccc12 (centres undefined)	NF-kB neuron act 6.57
Cc1ccc(S(=O)(=O)Nc2ccccc2C(N)=O)cc1	STAT3 activator 134.4
O=C(Nc1nc2ccccc2[nH]1)c1ccccc1F	STAT1 inh 77.7, STAT3 blocker 100.7
Fc1cccc(/C=N/Nc2nc3ccccc3[nH]2)c1	STAT1 act 141.2
CN1C(=O)C2(Oc3ccccc3C3CC(c4ccccc4)=NN32)c2ccccc21 (centres undefined)	APP 5'UTR act 137
O=c1oc2ccccc2cc1-c1nc(-c2ccccc2)no1	STAT1 act 144.6, NF-kB neuron act 4.12
O=C(CN1CCc2ccccc21)NC(=O)NCc1ccco1	STAT3 activator 135
N/C(=N\OC(=O)c1cc(Br)ccc1Cl)c1ccccn1	NF-kB neuron act 6, APP 5'UTR act 180
Cc1ccc(-c2csc(/C(C#N)=C(\O)CCl)n2)cc1	STAT1 act 139.5
COc1ccc(N(C(C)C(=O)NCc2ccco2)S(C)(=O)=O)cc1 (centres undefined)	none
Clc1ccccc1OCc1nnc(-c2ccccc2)o1	STAT1 act 151.2, NF-kB neuron act 3.42, STAT3 activator 143.6
CCN1/C(=C\C=C(C(C)=O)C(C)=O)Sc2ccccc21	none
Cc1ccnc(N/N=C/c2ccccc2)n1	STAT1 act 145.1
CCOC(=O)c1c(NC(=O)CSc2nncs2)sc(C)c1-c1ccccc1	none
CCn1c2ccccc2c2cc(NC(=O)N3CCOCC3)ccc21	none
CCC(=O)Nc1cc(-c2cc3ccccc3oc2=O)ccc1OC	none
c1ccc(-c2cnnc(SCc3cn4cccnc4n3)n2)cc1	none
COc1ccc(C(=O)/C=C2\NCC3c4ccccc4CCN3C2=O)cc1 (centres undefined)	STAT3 activator 134.9
CC1CCCCC12NC(=O)N(CC(=O)Nc1ccccc1-c1ccccc1)C2=O (centres undefined)	none
CCCC(=O)Nc1nc(C)c(-c2csc(Nc3ccccc3C)n2)s1	none
O=C(CN1CCN(C2CCCCC2)CC1)Nc1ccccc1-c1ccccc1	none
O=C(Nc1ccc(-c2nc3cccnc3s2)cc1)c1ccc(Br)o1	STAT1 act 131
Cn1nnc2c(NCc3ccco3)nccc21	none
Cc1ccc(-n2ncc3c(=O)n(CC(=O)NC4CCCCC4)cnc32)cc1	none

High-throughput results (PubChem BioAssay)
